In ChEMBL document CHEMBL3804806, “Synthesis of (Z)-1-(1,3-diphenyl-1H-pyrazol-4-yl)-3-(phenylamino)prop-2-en-1-one derivatives as potential anticancer and apoptosis inducing agents” (Eur J Med Chem, 2016):
Active and inactive are the calls of the source. No cut-off for these calls is given here.

What was measured:
[1] = system: HT-29; test: Antiproliferative activity against human HT-29 cells after 48 hrs by MTT assay; assay type: functional, cell-based; conditions: HT-29, 48 h
Method in brief: (§1)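 Cells seeded at 3,000-5,000/well by doubling time and grown 24 h (37 °C, 5% CO2). HT-29/U87MG kept in DMEM + 10% FBS; A549/PC-3/HaCaT in RPMI-1640 + 10% FBS. Compounds for 48 h, then MTT 4 h, formazan dissolved in DMSO, A570 minus A630. % inhibition vs DMSO-treated cells; IC50 by probit. Three independent experiments in quadruplicate; mean ± SD.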

[2] = Antiproliferative activity against human PC3 cells after 48 hrs by MTT assay; assay type: functional, cell-based; conditions: PC-3, 48 h; method in brief: as §1
[3] = system: A549; test: Antiproliferative activity against human A549 cells after 48 hrs by MTT assay; assay type: functional, cell-based; conditions: A549, 48 h; method in brief: as §1
[4] = Antiproliferative activity against human U87MG cells after 48 hrs by MTT assay; assay type: functional, cell-based, U-87MG ATCC; conditions: U-87 MG; method in brief: as §1
[5] = system: HaCaT; test: Antiproliferative activity against human HaCaT cells after 48 hrs by MTT assay; assay type: cell-based; method in brief: as §1
[6] = system: A549; test: Induction of apoptosis in human A549 cells assessed as loss in mitochondrial membrane potential at antiproliferative IC50 after 24 hrs by rhodamine 123 staining based spectrofluorometry relative to control; assay type: functional
Method in brief: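 A549 cells plated at 5×10^5 cells/mL, adhered overnight, then 24 h at IC50. Harvested and incubated with rhodamine-123 (10 µg/mL) in PBS 30 min at room temp, washed. Fluorescence read by spectrofluorometer, ex 480/em 530 nm, vs untreated cells. Mean ± SD of three independent experiments, each in triplicate.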

[7] = system: A549; test: Induction of apoptosis in human A549 cells assessed as intracellular ROS level at antiproliferative IC50 after 24 hrs by DCFDA staining based fluorescence microscopic analysis relative to control; assay type: functional
[8] = system: A549; test: Anti-migratory activity in human A549 cells assessed as disruption of actin fibre assembly after 12 hrs by rhodamine phalloidin/Hoechst 33242 staining based confocal microscopic analysis; assay type: functional, cell-based
Method in brief: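 A549 cells (1x10⁶/well) grown on coverslips 24 h, then exposed to compounds 12 h. Washed, fixed in 4% paraformaldehyde in PBS, stained with rhodamine-phalloidin (F-actin) and Hoechst 33242 (nuclei), mounted in anti-fade. Examined by confocal microscopy, 20X objective.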

[9] = Selectivity ratio of IC50 for human HaCaT cells to IC50 for human A549 cells; assay type: ADME, cell-based; conditions: HaCaT cells versus A549 cells, read-out: Ratio IC50
Method in brief: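 Ratio built from MTT IC50s: 48 h exposure, absorbance 570 minus 630 nm, inhibition relative to DMSO vehicle, probit-fitted IC50 for HaCaT keratinocytes and A549 cells. Three independent experiments, quadruplicate wells.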

[10] = system: A549; test: Anti-migratory activity in human A549 cells at antiproliferative IC50 after 24 to 48 hrs by wound healing assay; assay type: functional, cell-based
[11] = system: A549; test: Cell cycle arrest in human A549 cells assessed as accumulation at G2/M phase at antiproliferative IC50 after 24 hrs by propidium iodide staining based flow cytometry (reference value: 27.2%); assay type: functional
[12] = system: A549; test: Induction of apoptosis in human A549 cells assessed as chromatin condensation at antiproliferative IC50 after 24 hrs by Hoechst 33242 staining based confocal microscopic analysis; assay type: functional, cell-based
Method in brief: (§2)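 A549 cells (1x10⁶/well) on coverslips exposed 24 h at IC50, then fixed in 4% paraformaldehyde 10 min at 4 °C. Stained with Hoechst 33242 (5 μg/mL) 20 min at room temp. Nuclear morphology examined by confocal microscopy, excitation 350/emission 460 nm, 20X.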

[13] = system: A549; test: Induction of apoptosis in human A549 cells assessed as nuclear fragmentation at antiproliferative IC50 after 24 hrs by Hoechst 33242 staining based confocal microscopic analysis; assay type: functional, cell-based; method in brief: as §2

COc1ccc(-c2nn(-c3ccccc3)cc2C(=O)/C=C\Nc2ccc(Cl)cc2)cc1
IC50 [1]: 4.76 µM | IC50 [2]: 3.89 µM | IC50 [3]: 2.97 µM | IC50 [4]: 8.86 µM | IC50 [5]: 20.9 µM

COc1cc(-c2nn(-c3ccccc3)cc2C(=O)/C=C\Nc2ccc(O)cc2)cc(OC)c1OC
IC50 [1]: 2.5 µM | IC50 [2]: 4.6 µM | IC50 [3]: 3.16 µM | IC50 [4]: 1.8 µM | IC50 [5]: 17.6 µM

O=c1[nH]cc(F)c(=O)[nH]1 [FLUOROURACIL]
IC50 [1]: 2.8 µM | IC50 [2]: 2.76 µM | IC50 [3]: 3.98 µM | IC50 [4]: 3.65 µM | IC50 [5]: 16.1 µM

COc1cc(N/C=C\C(=O)c2cn(-c3ccccc3)nc2-c2cc(OC)c(OC)c(OC)c2)cc(OC)c1OC
IC50 [1]: 8.4 µM | IC50 [2]: 14.1 µM | IC50 [3]: 7.98 µM | IC50 [4]: 5.1 µM | IC50 [5]: 20.9 µM

COc1ccc(-c2nn(-c3ccccc3)cc2C(=O)/C=C\Nc2ccc(C(F)(F)F)cc2)cc1
IC50 [1]: 9.87 µM | IC50 [2]: > 50 µM | IC50 [3]: > 50 µM | IC50 [4]: > 50 µM | IC50 [5]: > 50 µM

COc1cc(-c2nn(-c3ccccc3)cc2C(=O)/C=C\Nc2ccc(Cl)cc2)cc(OC)c1OC
IC50 [1]: 7.68 µM | IC50 [2]: 11.2 µM | IC50 [3]: 8.67 µM | IC50 [4]: 3.21 µM | IC50 [5]: 30.2 µM

O=C(/C=C\Nc1ccc(O)cc1)c1cn(-c2ccccc2)nc1-c1ccc(F)cc1
Activity [6]: 30% | fold change (FC) [7]: 2.1 | Activity [8]: Active | IC50 [1]: 1.9 µM | IC50 [2]: 2.6 µM | IC50 [3]: 1.5 µM | IC50 [4]: 4.7 µM | IC50 [5]: 16.3 µM | selectivity ratio [9]: 10 | Activity [10]: Active | Activity [11]: 41% | Activity [12]: Active | Activity [13]: Active

O=C(/C=C\Nc1ccc(C(F)(F)F)cc1)c1cn(-c2ccccc2)nc1-c1ccc(F)cc1
IC50 [1]: > 50 µM | IC50 [2]: > 50 µM | IC50 [3]: > 50 µM | IC50 [4]: > 50 µM | IC50 [5]: > 50 µM

O=C(/C=C\Nc1ccc(F)cc1)c1cn(-c2ccccc2)nc1-c1ccccc1
IC50 [1]: 6.87 µM | IC50 [2]: 7.98 µM | IC50 [3]: 4.67 µM | IC50 [4]: 10.2 µM | IC50 [5]: 34.2 µM

COc1ccc(-c2nn(-c3ccccc3)cc2C(=O)/C=C\Nc2ccc(O)cc2)cc1
Activity [6]: 43.5% | fold change (FC) [7]: 2.1 | Activity [8]: Active | IC50 [1]: 2.46 µM | IC50 [2]: 1.98 µM | IC50 [3]: 2.77 µM | IC50 [4]: 3.73 µM | IC50 [5]: 34.6 µM | selectivity ratio [9]: 10 | Activity [10]: Active | Activity [11]: 43.1% | Activity [12]: Active | Activity [13]: Active

O=C(/C=C\Nc1ccc(O)cc1)c1cn(-c2ccccc2)nc1-c1ccccc1
IC50 [1]: 5 µM | IC50 [2]: 3.6 µM | IC50 [3]: 3.21 µM | IC50 [4]: 4.29 µM | IC50 [5]: 44.6 µM

COc1cc(N/C=C\C(=O)c2cn(-c3ccccc3)nc2-c2ccccc2)cc(OC)c1OC
IC50 [1]: 9.8 µM | IC50 [2]: 5.93 µM | IC50 [3]: 6.34 µM | IC50 [4]: 2.35 µM | IC50 [5]: 36.2 µM

O=C(/C=C\Nc1ccc(Cl)cc1)c1cn(-c2ccccc2)nc1-c1ccc(Cl)cc1
IC50 [1]: 4.65 µM | IC50 [2]: 3.89 µM | IC50 [3]: 3.67 µM | IC50 [4]: 13.1 µM | IC50 [5]: 23.4 µM

COc1ccc(N/C=C\C(=O)c2cn(-c3ccccc3)nc2-c2ccc(Cl)cc2)cc1
IC50 [1]: 8.93 µM | IC50 [2]: 10.7 µM | IC50 [3]: 6.46 µM | IC50 [4]: 6.89 µM | IC50 [5]: 30.8 µM

O=C(/C=C\Nc1ccc(F)cc1)c1cn(-c2ccccc2)nc1-c1ccc(F)cc1
IC50 [1]: 6.5 µM | IC50 [2]: 7.9 µM | IC50 [3]: 5.78 µM | IC50 [4]: 18.2 µM | IC50 [5]: > 50 µM

COc1cc(-c2nn(-c3ccccc3)cc2C(=O)/C=C\Nc2ccc(C(F)(F)F)cc2)cc(OC)c1OC
IC50 [1]: > 50 µM | IC50 [2]: > 50 µM | IC50 [3]: > 50 µM | IC50 [4]: > 50 µM | IC50 [5]: > 50 µM

COc1ccc(N/C=C\C(=O)c2cn(-c3ccccc3)nc2-c2ccccc2)cc1
IC50 [1]: 1.56 µM | IC50 [2]: 6.4 µM | IC50 [3]: 3.25 µM | IC50 [4]: > 50 µM | IC50 [5]: > 50 µM

COc1ccc(N/C=C\C(=O)c2cn(-c3ccccc3)nc2-c2ccc(OC)cc2)cc1
IC50 [1]: 8.76 µM | IC50 [2]: 13.4 µM | IC50 [3]: 6.78 µM | IC50 [4]: > 50 µM | IC50 [5]: > 50 µM

O=C(/C=C\Nc1ccc(O)cc1)c1cn(-c2ccccc2)nc1-c1ccc(Cl)cc1
Activity [6]: 45.8% | fold change (FC) [7]: 2.1 | Activity [8]: Active | IC50 [1]: 2.5 µM | IC50 [2]: 4.43 µM | IC50 [3]: 1.91 µM | IC50 [4]: 1.5 µM | IC50 [5]: 22.6 µM | selectivity ratio [9]: 10 | Activity [10]: Active | Activity [11]: 49.2% | Activity [12]: Active | Activity [13]: Active

COc1ccc(N/C=C\C(=O)c2cn(-c3ccccc3)nc2-c2ccc(F)cc2)cc1
IC50 [1]: 3.2 µM | IC50 [2]: 4.6 µM | IC50 [3]: 8.9 µM | IC50 [4]: 2.5 µM | IC50 [5]: 19.6 µM

COc1cc(N/C=C\C(=O)c2cn(-c3ccccc3)nc2-c2ccc(Cl)cc2)cc(OC)c1OC
IC50 [1]: 12.7 µM | IC50 [2]: 9.98 µM | IC50 [3]: 5.64 µM | IC50 [4]: 17.8 µM | IC50 [5]: 46.6 µM

COc1ccc(-c2nn(-c3ccccc3)cc2C(=O)/C=C\Nc2cc(OC)c(OC)c(OC)c2)cc1
IC50 [1]: 14.6 µM | IC50 [2]: 18.9 µM | IC50 [3]: 11.2 µM | IC50 [4]: > 50 µM | IC50 [5]: > 50 µM

O=C(/C=C\Nc1ccc(Cl)cc1)c1cn(-c2ccccc2)nc1-c1ccccc1
IC50 [1]: 3.61 µM | IC50 [2]: 5.2 µM | IC50 [3]: 14.1 µM | IC50 [4]: 11.4 µM | IC50 [5]: 28.4 µM

O=C(/C=C\Nc1ccc(C(F)(F)F)cc1)c1cn(-c2ccccc2)nc1-c1ccccc1
IC50 [1]: > 50 µM | IC50 [2]: > 50 µM | IC50 [3]: > 50 µM | IC50 [4]: > 50 µM | IC50 [5]: > 50 µM

O=C(/C=C\Nc1ccc(F)cc1)c1cn(-c2ccccc2)nc1-c1ccc(Cl)cc1
IC50 [1]: > 50 µM | IC50 [2]: > 50 µM | IC50 [3]: > 50 µM | IC50 [4]: 17.9 µM | IC50 [5]: > 50 µM

COc1ccc(N/C=C\C(=O)c2cn(-c3ccccc3)nc2-c2cc(OC)c(OC)c(OC)c2)cc1
IC50 [1]: 5.78 µM | IC50 [2]: 9.6 µM | IC50 [3]: 4.78 µM | IC50 [4]: 12.8 µM | IC50 [5]: > 50 µM

O=C(/C=C\Nc1ccc(C(F)(F)F)cc1)c1cn(-c2ccccc2)nc1-c1ccc(Cl)cc1
IC50 [1]: > 50 µM | IC50 [2]: > 50 µM | IC50 [3]: > 50 µM | IC50 [4]: > 50 µM | IC50 [5]: > 50 µM

COc1ccc(-c2nn(-c3ccccc3)cc2C(=O)/C=C\Nc2ccc(F)cc2)cc1
IC50 [1]: 7.65 µM | IC50 [2]: 5.73 µM | IC50 [3]: 3.98 µM | IC50 [4]: 8.91 µM | IC50 [5]: 8.91 µM

O=C(/C=C\Nc1ccc(Cl)cc1)c1cn(-c2ccccc2)nc1-c1ccc(F)cc1
IC50 [1]: 4.6 µM | IC50 [2]: 3.8 µM | IC50 [3]: 6.7 µM | IC50 [4]: 8.9 µM | IC50 [5]: 21.3 µM

COc1cc(-c2nn(-c3ccccc3)cc2C(=O)/C=C\Nc2ccc(F)cc2)cc(OC)c1OC
IC50 [1]: 12.5 µM | IC50 [2]: 7.7 µM | IC50 [3]: 15.6 µM | IC50 [4]: 4.78 µM | IC50 [5]: 25.7 µM

COc1cc(N/C=C\C(=O)c2cn(-c3ccccc3)nc2-c2ccc(F)cc2)cc(OC)c1OC
IC50 [1]: 7.77 µM | IC50 [2]: 4.89 µM | IC50 [3]: 9.35 µM | IC50 [4]: 12.6 µM | IC50 [5]: 32.8 µM
